According to ChEMBL document CHEMBL4513216, “Probing the Open Global Health Chemical Diversity Library for Multistage-Active Starting Points for Next-Generation Antimalarials” (ACS Infect Dis, 2020):

Assay: Toxicity liver stage against HepG2, at 10uM
Format: cell-based
Design: test concentration 10 uM, cell line HepG2-A16-CD81EGFP
Conditions: human, HepG2-A16-CD81EGFP cells; read-out: INHIBITION
How it was run: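 Uninfected HepG2-A16-CD81EGFP cells, 3 × 10^3 per well, 1536-well, plated on prespotted compound at 10 μM final, parasite-free screening media added to match infected plates; puromycin 10 μM positive, DMSO 0.5% negative; run in parallel with 48 h PbLuc assay at 37 °C, 5% CO2; viability by CellTiter-Glo luminescence, normalized to controls.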

| Structure (SMILES) | cytotoxicity at 10 µM [%] |
| --- | --- |
| Cc1cccc(C(=O)N2CCCCC2c2ccc(CN(C)C)cc2)n1 (configuration not stated) | -19.5 |
| COc1ccc(CNC(=O)CNc2cc3c(cc2Cl)OCCO3)cc1 | -0.238 |
| COCCN(C/C=C/c1ccccc1)Cc1ccccn1 | 6.82 |
| CCc1nc(C)c(CN2CCN(c3ncnc4c(C)csc34)CC2)[nH]1 | 17.6 |
| CCn1nc(C)c2nn(CC(=O)NC3CCSCC3)cc21 | -3.57 |
| Cc1cccc(N2CCN(C(=O)NC(C)c3nncn3C)CC2)c1 (configuration not stated) | -6.13 |
| CCN(Cc1ccncc1)CC1(C)Cc2c(N)nc(N)nc2O1 (configuration not stated) | 2.15 |
| COc1cccc(CN2CCCCCC2c2cccs2)c1O (configuration not stated) | 11.4 |
| CN(C)CC(=O)N1CCC2(CC1)CN(Cc1cccnc1)C(=O)CO2 | -8.99 |
| CN1CCN(Cc2ccccc2Oc2cncc(C(N)=O)n2)CC1 | -4.89 |
| CCCn1ncc(C(=O)N2CCCC(OCc3ccccn3)C2)c1C (configuration not stated) | -0.2 |
| Cc1ccc(C(=O)N2CCO[C@H]3[C@H](OCCN(C)C)CC[C@@H]32)o1 | -145 |
| Cc1ccccc1C1(C(=O)NCCN2CCCCC2C)CCOCC1 (configuration not stated) | -1.69 |
| CC(NC(=O)NCCCn1cncn1)c1ccc2c(c1)CC(=O)N2 (configuration not stated) | -8.01 |
| O=C(c1c[nH]cn1)N1CCC(F)(F)C2(CCN(c3ncccn3)C2)C1 (configuration not stated) | 9.76 |
| CC(C)COc1cncc(NCCc2nnc3ccccn23)n1 | 7.55 |
| O=C(O)CC(CC(=O)NCc1ccsc1)c1cccs1 (configuration not stated) | -8.43 |
| N#Cc1cccc(N2CC3(CCN(C(=O)c4cccnc4)C3)CC2=O)c1 (configuration not stated) | 0.925 |
| CCCc1nc(C(=O)NC(COC)c2ccnn2C)cs1 (configuration not stated) | -2.37 |
| Cc1cc(C(=O)N(C)Cc2cccs2)nc(N2CCCCC2)n1 | 17.5 |
| CCN1CCN(c2cncc(Cl)n2)CC1 | 11.6 |

| Structure (SMILES) | cytotoxicity at 10 µM [%] |
| --- | --- |
| Cc1cccc(CNCC2COC3(CCCC3)O2)c1C (configuration not stated) | -150 |
| CCOc1ccc(C#N)cc1NCC(=O)Nc1cc(C)no1 | -6.67 |
| CNS(=O)(=O)CC(=O)NCc1cc2c(s1)CCCCC2 | 2.42 |
| CN(C(=O)NCc1nccn1CCc1ccccc1)C1CCC1 | 1.96 |
| CCN1C[C@H]2C3(CCN(S(=O)(=O)CC)CC3)CC[C@@]2(C(=O)N(C)C)C1 | 2.84 |
| Cc1noc(C)c1C1CCCN1CCC(=O)N1CCc2ccccc2C1 (configuration not stated) | 2.39 |
| CN(C)C[C@H]1C[C@@H]2CN(C(=O)c3ccco3)C[C@@H]2O1 | -5.77 |
| Cn1cc(C(=O)N2CCC(c3nccn3Cc3ccncc3)CC2)cn1 | -0.658 |
| COCCCNC(=O)CN(C)C(=O)c1cc(Cl)ccc1O | -1.84 |
| CC(NCc1c(C(C)C)nn(C)c1N1CCOCC1)C(=O)N(C)C (configuration not stated) | -10.7 |
| CS(=O)(=O)c1ccc(C(=O)NCCNc2ncccn2)cc1 | -5.15 |
| O=C(COCc1ccccc1)N1CCCC1c1noc(C2CC2)n1 (configuration not stated) | -1.98 |
| NCCO[C@H]1C[C@@H](O)C12CCN(C(=O)CCOc1ccccc1)CC2 | 3.12 |
| O=C(C1CCCCC1)N1CCO[C@@H]2CNC[C@@H]21 | 8.82 |
| CC(=O)N1CCCN(CC(C)(O)c2cccc(C(F)(F)F)c2)CC1 (configuration not stated) | -10.3 |
| CC(C)CNc1nccc(-c2cnc3sc(Cl)cn3c2=O)n1 | -0.723 |
| CCc1csc(C2CCCN(C(=O)C3=NN(CC)C(=O)CC3)C2)n1 (configuration not stated) | -6.26 |
| COc1cccc(OCC2CCCN(C(=O)c3ccc(N)nc3)C2)c1 (configuration not stated) | 3.37 |
| Cc1cccc(-c2noc(CN3CCc4c(ncn4C4CC4)C3)n2)c1 | 4.95 |
| OC1CCCN(Cc2c(-c3ccco3)[nH]c3ncccc23)C1 (configuration not stated) | -5.87 |
| Cc1nn(C)c(C)c1S(=O)(=O)NCC1CCN(c2ccccn2)CC1 | 6.5 |

| Structure (SMILES) | cytotoxicity at 10 µM [%] |
| --- | --- |
| Cc1nn(C)c(C)c1-c1cnc(C2CCCN(C)C2)cn1 (configuration not stated) | -8.8 |
| CCOCC(=O)N1C[C@@H](O)[C@H](N2CCN(c3ccccc3)CC2)C1 | 7.43 |
| Cc1noc(C)c1CN1CCC(N(C)Cc2noc(C(C)C)n2)C1 (configuration not stated) | -6.37 |
| CC1CN(c2ncnc3ccccc23)CCO1 (configuration not stated) | 23.6 |
| CC(C)CN1CCC2(CCN(Cc3ccsc3)CC2)C1=O | 5.24 |
| O=C(NCCNc1ccc(Br)cn1)c1ccc(O)cc1 | 0.612 |
| COc1cnc(CN2CCN(CC(C)C)C(=O)C2C)cc1O (configuration not stated) | 3.28 |
| Cc1ccc(-c2cc(CN3CCOC(Cn4cncn4)C3)on2)cc1 (configuration not stated) | -8.65 |
| c1cc(CN2CCOC3(CCCC3)C2)no1 | -8.29 |
| CCN(CC(=O)N(C)C)S(=O)(=O)c1cnc2c(c1)c(C)nn2C | 2.59 |
| Cc1nc2sccn2c1C(=O)N1CCc2c(nc(N)[nH]c2=O)C1 | -3.22 |
| O=C(CN1CCNC1=O)N1CCc2nnc(-c3ccccc3)n2CC1 | -46.1 |
| O[C@@H]1C[C@@H](c2nc(Cc3ccccc3)no2)N(CC2CC2)C1 | -3.5 |
| Cc1c(CNC(=O)NCc2cccc(-n3cncn3)c2)cnn1C | 1.78 |
| O=C1CCCC2=C1C(c1ccccc1Cl)C1C(=O)NN=C1N2 (configuration not stated) | -11.6 |
| Cc1nnc2n1CCN(C(=O)C1CCN(Cc3ccccc3)CC1)C2 | 1.28 |
| CC(NCc1ccccc1Cl)c1ccc(OCC(=O)NC2CC2)cc1 (configuration not stated) | -12.7 |
| COCC1(NC(=O)C(c2ccc(F)cc2)N(C)C)CCCC1 (configuration not stated) | -44.9 |
| Cc1cccc(NS(=O)(=O)c2cnn(C)c2)c1C#N | -0.655 |
| CC(CO)(NC(=O)Nc1nnc(C2CC2)s1)C1CCCCC1 (configuration not stated) | 20 |
| CCN1Cc2cc3c(cc2NCCC1=O)OCO3 | -7.44 |

| Structure (SMILES) | cytotoxicity at 10 µM [%] |
| --- | --- |
| CC(c1ccccn1)N(C)C(=O)CN1CCN(c2ccccn2)CC1 (configuration not stated) | 5.1 |
| CN1CCN(CC2CC2)C(=O)C12CCN(C(=O)c1ccnnc1)CC2 | 8.49 |
| Cc1nc(CN(C)C2CCN(CC3CCCC3)C2)no1 (configuration not stated) | -5 |
| COc1ccc(C(C)Nc2ncc(C(N)=O)cc2Cl)cc1F (configuration not stated) | 5.37 |
| CCC(C)NC(=O)c1coc(COc2cccc(F)c2)n1 (configuration not stated) | -146 |
| Cc1ccc(S(=O)(=O)n2ccn(C(=O)CC(C)C)c2=O)cc1 | 11.2 |
| Cc1cccc(C(=O)N2Cc3ccccc3C3(CCN(C)CC3)C2)n1 | -73.5 |
| O=C(c1c2c(N3CCCC3)ncnc2n2ccccc12)N1CCOCC1 | 9.49 |
| Cc1ccc(NC2CCCN(CCc3ccccc3)C2)nn1 (configuration not stated) | 11.7 |
| Cc1cccc(C(=O)NCc2ccc(S(N)(=O)=O)cc2)n1 | -4.25 |
| Cc1cc(C)n(C2CCCN(C(=O)c3cnc4onc(C)c4c3)C2)n1 (configuration not stated) | 5.17 |
| OCC(CO)Nc1nc(C(F)F)nc2ccccc12 | 6.96 |
| CC(C)Cc1nc(CSCC(=O)N2CCC(C)CC2)no1 | 2.25 |
| O=C(c1cnc(OCC(F)(F)F)c(Cl)c1)N1CCc2ccc(O)cc2C1 | -5.38 |
| CN1CC2(CCCN(c3nc(N)nc4c3CCCC4)C2)OC1=O (configuration not stated) | -0.519 |
| Cn1cnc(S(=O)(=O)N2C[C@H]3CN(Cc4ccccn4)C[C@H]3C2)c1 | 4.26 |
| c1cncc(N2CCOCC3(CCCN(c4nncs4)C3)C2)c1 (configuration not stated) | -1.42 |
| CC1(C)Cc2ccc(C(=O)NC3CCS(=O)(=O)C3)c(O)c2O1 (configuration not stated) | 0.329 |
| CC(=O)Nc1ncc(S(=O)(=O)N2CCC(C)CC2)s1 | 14.8 |
